Data set [1] addresses T1, Polyunsaturated fatty acid 5-lipoxygenase (Homo sapiens) (UniProt P09917).
T1 sequence (whole entry): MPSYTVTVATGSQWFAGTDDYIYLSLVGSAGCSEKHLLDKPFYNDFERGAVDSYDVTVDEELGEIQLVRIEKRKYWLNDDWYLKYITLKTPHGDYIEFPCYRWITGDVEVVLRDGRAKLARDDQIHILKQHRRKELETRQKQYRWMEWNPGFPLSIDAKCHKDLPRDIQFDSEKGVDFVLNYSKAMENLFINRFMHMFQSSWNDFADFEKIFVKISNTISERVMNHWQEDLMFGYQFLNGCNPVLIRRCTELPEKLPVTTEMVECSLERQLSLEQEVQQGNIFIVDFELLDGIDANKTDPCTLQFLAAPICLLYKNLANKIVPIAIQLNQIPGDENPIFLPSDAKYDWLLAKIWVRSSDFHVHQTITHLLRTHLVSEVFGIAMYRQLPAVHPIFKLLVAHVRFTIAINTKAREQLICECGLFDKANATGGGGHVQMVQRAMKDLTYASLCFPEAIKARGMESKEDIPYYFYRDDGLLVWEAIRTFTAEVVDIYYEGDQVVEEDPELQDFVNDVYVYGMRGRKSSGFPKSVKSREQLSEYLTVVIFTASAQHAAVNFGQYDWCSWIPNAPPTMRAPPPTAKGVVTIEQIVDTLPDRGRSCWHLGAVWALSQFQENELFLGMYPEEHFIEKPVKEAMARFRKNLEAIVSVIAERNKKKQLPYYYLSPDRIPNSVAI
In words: Inhibition of 5-LO in human M1 macrophages derived from LPS/IFNgamma-polarized human monocyte derived macrophages assessed as effect on 5-HEPE level at 3 uM preincubated for 15 mins followed by Escherichia coli (O6:K2:H1) challenge for 90 mins by LC-MS/MS analysis. More on the design: scale not given: the % may be the effect or the level left. The gist of the method:
(§1)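 Monocytes differentiated 6 days with GM-CSF (20 ng/ml) in RPMI/10% FCS, then polarized 48 h with LPS 100 ng/ml plus IFN-γ 20 ng/ml (M1). Cells (2 × 10^6) in PBS with 1 mM CaCl2 pre-incubated 15 min at 37 °C with 3 µM compound or 0.1% DMSO, then E. coli O6:K2:H1 (1:50) for 90 min. Methanol with deuterated standards added; SPE; UPLC-MS/MS; expressed as % of vehicle.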

Data set [2] has as its target T2, Polyunsaturated fatty acid lipoxygenase ALOX15 (Homo sapiens) (UniProt P16050).
T2 sequence (whole entry): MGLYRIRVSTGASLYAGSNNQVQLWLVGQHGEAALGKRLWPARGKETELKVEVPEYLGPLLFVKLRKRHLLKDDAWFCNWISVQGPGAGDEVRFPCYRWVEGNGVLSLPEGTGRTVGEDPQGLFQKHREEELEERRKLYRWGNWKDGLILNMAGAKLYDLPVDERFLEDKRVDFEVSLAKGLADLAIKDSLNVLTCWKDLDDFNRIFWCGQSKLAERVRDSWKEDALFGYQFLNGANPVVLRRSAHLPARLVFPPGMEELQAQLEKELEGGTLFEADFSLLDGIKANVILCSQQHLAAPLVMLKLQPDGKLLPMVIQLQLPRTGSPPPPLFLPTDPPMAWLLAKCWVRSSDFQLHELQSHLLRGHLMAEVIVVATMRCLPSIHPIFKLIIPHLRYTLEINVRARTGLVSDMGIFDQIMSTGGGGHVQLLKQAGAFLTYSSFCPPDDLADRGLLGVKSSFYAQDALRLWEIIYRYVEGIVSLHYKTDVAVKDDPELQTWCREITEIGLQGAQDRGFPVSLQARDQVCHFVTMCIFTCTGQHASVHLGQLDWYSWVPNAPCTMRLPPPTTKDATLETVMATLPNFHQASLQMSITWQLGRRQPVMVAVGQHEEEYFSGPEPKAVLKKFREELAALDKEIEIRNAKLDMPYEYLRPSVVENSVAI
In words: Modulation of 15-LO-mediated 15-HEPE level in human M2 macrophages derived from IL4-polarized human monocyte derived macrophages at 3 uM preincubated for 15 mins followed by Escherichia coli (O6:K2:H1) challenge for 90 mins by LC-MS/MS analysis. The gist of the method: (§2)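 Monocytes differentiated 6 days with M-CSF (20 ng/ml), then polarized 48 h with IL-4 20 ng/ml (M2). Cells (2 × 10^6) in PBS/1 mM CaCl2 pre-incubated 15 min at 37 °C with 3 µM compound or 0.1% DMSO, then challenged with E. coli O6:K2:H1 (1:50) for 90 min. Lipid mediators extracted by SPE with deuterated internal standards and quantified by UPLC-MS/MS as % of vehicle.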

Data set [3] is filed under the species Homo sapiens. In words: Modulation of LO-mediated RvD2 level in human M2 macrophages derived from IL4-polarized human monocyte derived macrophages at 3 uM preincubated for 15 mins followed by Escherichia coli (O6:K2:H1) challenge for 90 mins by LC-MS/MS analysis. A digest of the protocol:
as §2

The target in data set [4] is T3, Cyclooxygenase (Homo sapiens, UniProt P35354+P23219). Kind of data set: Modulation of COX1/2-mediated 11-HEPE level in human M2 macrophages derived from IL4-polarized human monocyte derived macrophages at 3 uM preincubated for 15 mins followed by Escherichia coli (O6:K2:H1) challenge for 90 mins by LC-MS/MS analysis. It is filed as ADME. To be noted: 1.5 h. The gist of the method:
as §2

Data set [5] addresses T3, Cyclooxygenase. In words: Modulation of COX1/2-mediated TXB2 level in human M1 macrophages derived from LPS/IFNgamma-polarized human monocyte derived macrophages at 3 uM preincubated for 15 mins followed by Escherichia coli (O6:K2:H1) challenge for 90 mins by LC-MS/MS analysis. It is filed as protein assay. To be noted: 1.5 h. The gist of the method:
as §1

Data set [6] concerns the target T1, Polyunsaturated fatty acid 5-lipoxygenase (Homo sapiens). Kind of data set: Inhibition of 5-LO in human M1 macrophages derived from LPS/IFNgamma-polarized human monocyte derived macrophages assessed as effect on LTB4 level at 3 uM preincubated for 15 mins followed by Escherichia coli (O6:K2:H1) challenge for 90 mins by LC-MS/MS analysis. More on the design: scale not given: the % may be the effect or the level left. A digest of the protocol:
as §1

In data set [7] the target is T4, Polyunsaturated fatty acid 5-lipoxygenase (Homo sapiens, UniProt P09917).
T4 sequence (P09917 whole entry): T1 sequence (whole entry)
In words: Inhibition of 5-LO in human neutrophils using arachidonic acid as substrate assessed as reduction in 5-LO product formation preincubated for 15 mins followed by substrate addition measured after 10 mins in presence of Ca2+ ionophore A23187 by HPLC analysis. A digest of the protocol: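 Human neutrophils (5 × 10^6 in 1 ml PBS with 1 mg/ml glucose) pre-incubated 15 min at 37 °C with compound or 0.1% DMSO, then activated with 1 mM CaCl2 and 2.5 µM A23187, with or without 20 µM AA; 5-LO products measured after 10 min. Residual activity at 10 µM; IC50 by nonlinear regression from 4-5 concentrations; mean ± SEM, n=3-4.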

The species named for data set [8] is Homo sapiens. In words: Modulation of LO-mediated RvD5 level in human M2 macrophages derived from IL4-polarized human monocyte derived macrophages at 3 uM preincubated for 15 mins followed by Escherichia coli (O6:K2:H1) challenge for 90 mins by LC-MS/MS analysis. The gist of the method:
as §2

For the molecule `O=C(O)c1ccc(N(Cc2cccc(OCc3ccccc3)c2)S(=O)(=O)c2ccc(-c3ccccc3)cc2)cc1`, the Activity in data set [1] amounted to 23%; in data set [2] it was 125%; in the data set listed under Homo sapiens [3], 128%; on Cyclooxygenase [4], 107%; on Cyclooxygenase [5], 92%; in data set [6], 11%. Also, the Activity in the data set filed under Homo sapiens [8] was found to be 134%. In addition, the IC50 in data set [7] was found to be 400 nM.

The IC50 is the point on the concentration scale where inhibition reaches its midpoint.

The values are drawn from ChEMBL document CHEMBL4270576, “Discovery of a benzenesulfonamide-based dual inhibitor of microsomal prostaglandin E2 synthase-1 and 5-lipoxygenase that favorably modulates lipid mediator biosynthesis in inflammation” (Eur J Med Chem, 2018).
